Results published in ChEMBL document CHEMBL3826882, “Discovery of 1-((2R,4aR,6R,7R,7aR)-2-Isopropoxy-2-oxidodihydro-4H,6H-spiro[furo[3,2-d][1,3,2]dioxaphosphinine-7,2'-oxetan]-6-yl)pyrimidine-2,4(1H,3H)-dione (JNJ-54257099), a 3'-5'-Cyclic Phosphate Ester Prodrug of 2'-Deoxy-2'-Spirooxetane Uridine Triphosphate Useful for HCV Inhibition” (J Med Chem, 2016).

Legend:
Hepatocyte [1] = assay: Prodrug conversion in mouse primary hepatocytes assessed as 2'-deoxy-2'-spirooxetane uridine triphosphate level per million cells at 2 uM after 4 hrs using radiolabelled compound by LC-MS/MS analysis; format: ADME, cell-based
Outline: (§1)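 Study A: fresh primary hepatocyte cultures from mouse, rat, dog and human incubated with tritiated prodrug at 2 or 62.5 µM for 4 or 24 h. Triphosphate in cell lysates reported as pmol/million hepatocytes. Duplicate or single measurements.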

Hepatocyte [2] = assay: Prodrug conversion in rat primary hepatocytes assessed as 2'-deoxy-2'-spirooxetane uridine triphosphate level per million cells at 2 uM after 4 hrs using radiolabelled compound by LC-MS/MS analysis; format: ADME, cell-based; outline: as §1
Hepatocyte [3] = assay: Prodrug conversion in rat primary hepatocytes assessed as 2'-deoxy-2'-spirooxetane uridine triphosphate level per million cells at 62.5 uM after 4 hrs using radiolabelled compound by LC-MS/MS analysis; format: ADME, cell-based; outline: as §1
[4] = Prodrug conversion in dog primary hepatocytes assessed as 2'-deoxy-2'-spirooxetane uridine triphosphate level per million cells at 2 uM after 4 hrs using radiolabelled compound by LC-MS/MS analysis; format: ADME, cell-based, Canis lupus familiaris, Hepatocyte; outline: as §1
Hepatocyte [5] = assay: Prodrug conversion in human primary hepatocytes assessed as 2'-deoxy-2'-spirooxetane uridine triphosphate level per million cells at 2 uM after 4 hrs using radiolabelled compound by LC-MS/MS analysis; format: ADME, cell-based; outline: as §1
Hepatocyte [6] = assay: Drug metabolism in rat primary hepatocyte supernatant assessed as 1-((4R,5R,7R,8R)-8-hydroxy-7-(hydroxymethyl)-1,6-dioxaspiro[3.4]octan-5-yl)pyrimidine-2,4(1H,3H)-dione formation at 2 to 62.5 uM after 4 to 24 hrs using radiolabeled compound by HPLC analysis; format: ADME, cell-based; conditions: hepatocytes
Outline: (§2)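 Fresh primary hepatocyte cultures incubated with tritiated prodrug (5'-[3H]) at 2 and 62.5 µM for 4 and 24 h. Supernatants taken after protein precipitation and profiled by HPLC with radioactivity detection. Cell lysates profiled for metabolites by radio-LC. Cyclic monophosphate also measured by LC/MS/MS.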

Hepatocyte [7] = assay: Drug metabolism in rat primary hepatocytes assessed as ((4R,5R,7R,8R)-5-(2,4-dioxo-3,4-dihydropyrimidin-1(2H)-yl)-8-hydroxy-1,6-dioxaspiro[3.4]octan-7-yl)methyl dihydrogen phosphate formation at 2 to 62.5 uM after 24 hrs using radiolabeled compound by LC-MS/MS analysis; format: ADME, cell-based; outline: as §2
CYP3A4 = CYP3A4 (Homo sapiens, UniProt P08684); assay: Drug metabolism in baculovirus infected insect cell microsomes expressing human CYP3A4 assessed as CYP3A4-mediated half life at 22.7 uM; format: ADME
Chain of CYP3A4 (P08684 whole entry): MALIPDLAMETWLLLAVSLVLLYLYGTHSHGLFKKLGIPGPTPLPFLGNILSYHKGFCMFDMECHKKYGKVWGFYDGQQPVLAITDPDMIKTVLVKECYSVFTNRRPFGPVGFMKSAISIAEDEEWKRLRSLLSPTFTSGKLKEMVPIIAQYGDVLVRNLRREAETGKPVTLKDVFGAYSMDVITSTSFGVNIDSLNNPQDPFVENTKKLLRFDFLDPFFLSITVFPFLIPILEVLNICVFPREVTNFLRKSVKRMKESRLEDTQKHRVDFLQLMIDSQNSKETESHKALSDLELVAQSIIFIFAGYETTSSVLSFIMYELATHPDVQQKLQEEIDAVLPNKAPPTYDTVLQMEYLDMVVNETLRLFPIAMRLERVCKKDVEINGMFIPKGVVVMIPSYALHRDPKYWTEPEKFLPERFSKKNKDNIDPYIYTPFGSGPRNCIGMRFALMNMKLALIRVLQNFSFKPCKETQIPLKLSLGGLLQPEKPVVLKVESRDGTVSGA
Outline: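 Incubation at 22.7 µM with human CYP3A4 supersomes. Intrinsic clearance (µL/min.pmol P450) and half-life (min) were determined.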

Hepatocyte [8] = assay: Prodrug conversion in mouse cryopreserved hepatocytes assessed as 2'-deoxy-2'-spirooxetane uridine triphosphate level per million cells at 10 uM after 2 hrs by LC-MS/MS analysis; format: ADME, cell-based
Outline: (§3)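 Plated cryopreserved hepatocytes (study B) incubated with 10 µM unlabeled prodrug for 2, 8 or 24 h. Triphosphate measured in cell lysates and expressed as pmol/million hepatocytes. Quantification limit 2 ng/10^6 cells.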

Hepatocyte [9] = assay: Prodrug conversion in mouse cryopreserved hepatocytes assessed as 2'-deoxy-2'-spirooxetane uridine triphosphate level per million cells at 10 uM after 24 hrs by LC-MS/MS analysis; format: ADME, cell-based; outline: as §3
Hepatocyte [10] = assay: Prodrug conversion in rat cryopreserved hepatocytes assessed as 2'-deoxy-2'-spirooxetane uridine triphosphate level per million cells at 10 uM after 8 hrs by LC-MS/MS analysis; format: ADME, cell-based; outline: as §3
[11] = Prodrug conversion in dog cryopreserved hepatocytes assessed as 2'-deoxy-2'-spirooxetane uridine triphosphate level per million cells at 10 uM after 24 hrs by LC-MS/MS analysis; format: ADME, cell-based, Canis lupus familiaris, Hepatocyte; outline: as §3
Hepatocyte [12] = assay: Prodrug conversion in human cryopreserved hepatocytes assessed as 2'-deoxy-2'-spirooxetane uridine triphosphate level per million cells at 10 uM after 2 hrs by LC-MS/MS analysis; format: ADME, cell-based; outline: as §3
Hepatocyte [13] = assay: Prodrug conversion in human hepatocytes assessed as 2'-deoxy-2'-spirooxetane uridine triphosphate formation in presence of CYP3A4 inhibitor ritonavir by LC-MS/MS analysis; format: ADME, cell-based
Hepatocyte [14] = assay: Prodrug conversion in human hepatocytes assessed as 2'-deoxy-2'-spirooxetane uridine triphosphate formation in presence of CYP3A4 inhibitor ketoconazole by LC-MS/MS analysis; format: ADME, cell-based
Hepatocyte [15] = assay: Drug level in human hepatocytes in presence of CYP3A4 inhibitor ritonavir by LC-MS/MS analysis; format: ADME, cell-based
Hepatocyte [16] = assay: Drug level in human hepatocytes in presence of CYP3A4 inhibitor ketoconazole by LC-MS/MS analysis; format: ADME, cell-based
Hepatocyte [17] = assay: Prodrug conversion in human hepatocytes assessed as 2'-deoxy-2'-spirooxetane uridine triphosphate formation in presence of pan-PDE inhibitor ibudilast by LC-MS/MS analysis; format: ADME, cell-based
Hepatocyte [18] = assay: Drug metabolism in human hepatocytes assessed as ((4R,5R,7R,8R)-5-(2,4-dioxo-3,4-dihydropyrimidin-1(2H)-yl)-8-hydroxy-1,6-dioxaspiro[3.4]octan-7-yl)methyl dihydrogen phosphate formation in presence of PDE5 inhibitor sildenafil by LC-MS/MS analysis; format: ADME, cell-based
[19] = Tmax in mouse plasma at 50 mg/kg, po; format: ADME, organism-based
Outline: (§4)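 Single oral dose of 50 mg/kg formulated in 20% HP-β-cyclodextrin. Prodrug and its triphosphate were measured in plasma and liver (ng/mL or ng/g) over time, and Cmax, tmax, AUC, tlast and t1/2 were derived. For some analytes, data from two independent studies are reported.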

Plasma [20] = assay: Tlast in mouse plasma at 50 mg/kg, po; format: ADME, organism-based; conditions: in vivo; outline: as §4
[21] = Tmax in mouse liver at 50 mg/kg, po; format: ADME, organism-based; outline: as §4
[22] = Half life in mouse liver at 50 mg/kg, po; format: ADME, organism-based
Outline: (§5)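 Single oral dose of 50 mg/kg in 20% HP-β-cyclodextrin. Prodrug and triphosphate measured in plasma and liver over time (tlast 6–30 h). Half-life, Cmax, tmax and AUC0-last derived; liver/plasma ratio taken from AUC0-last. Prodrug data pooled from two independent studies.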

Liver [23] = assay: Cmax in mouse liver assessed as 2'-deoxy-2'-spirooxetane uridine triphosphate at 50 mg/kg, po; format: ADME, organism-based; set-up: dose 50 mg/kg, route oral; conditions: in vivo
Plasma [24] = assay: Tlast in rat plasma at 50 mg/kg, po; format: ADME, organism-based; conditions: in vivo; outline: as §4
[25] = Half life in rat plasma at 50 mg/kg, po; format: ADME, organism-based; outline: as §5
[26] = Cmax in rat liver at 50 mg/kg, po; format: ADME, organism-based; set-up: dose 50 mg/kg, route oral
Liver [27] = assay: AUC (0 to last) in rat liver assessed as 2'-deoxy-2'-spirooxetane uridine triphosphate at 50 mg/kg, po; format: ADME, organism-based; conditions: in vivo
Outline: (§6)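 Oral dose 50 mg/kg, formulated in 20% HP-β-cyclodextrin. Prodrug and triphosphate were measured in plasma and liver (ng/mL or ng/g). Parameters derived were Cmax, tmax, AUC0-last, AUC0-inf and t1/2. Some prodrug data come from two independent studies.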

Liver [28] = assay: Tlast in rat liver assessed as 2'-deoxy-2'-spirooxetane uridine triphosphate at 50 mg/kg, po; format: ADME, organism-based; conditions: in vivo; outline: as §4
Liver [29] = assay: Half life in rat liver assessed as 2'-deoxy-2'-spirooxetane uridine triphosphate at 50 mg/kg, po; format: ADME, organism-based; conditions: in vivo; outline: as §5
Liver [30] = assay: AUC (0 to infinity) in rat liver assessed as 2'-deoxy-2'-spirooxetane uridine triphosphate at 50 mg/kg, po; format: ADME, organism-based; set-up: dose 50 mg/kg, time infinity, route oral; conditions: in vivo; outline: as §6
[31] = Cmax in dog plasma at 50 mg/kg, po; format: ADME, organism-based, Canis lupus familiaris; set-up: dose 50 mg/kg, route oral
[32] = AUC (0 to last) in dog plasma at 50 mg/kg, po; format: ADME, organism-based, Canis lupus familiaris; set-up: dose 50 mg/kg, route oral, time 0 - last; outline: as §6
[33] = Cmax in dog liver at 50 mg/kg, po; format: ADME, organism-based, Canis lupus familiaris; set-up: dose 50 mg/kg, route oral
Liver [34] = assay: AUC (0 to last) in dog liver at 50 mg/kg, po; format: ADME, organism-based, Canis lupus familiaris; conditions: in vivo; outline: as §6

`[3H]C1O[P@](=O)(OC(C)C)O[C@@H]2[C@@H]1O[C@@H](n1ccc(=O)[nH]c1=O)[C@@]21CCO1` (stereo not given in full) gave a Drug metabolism (Hepatocyte [1]) of 0.063 pmol, a Drug metabolism (Hepatocyte [2]) of 0.085 pmol and a Drug metabolism (Hepatocyte [3]) of 0.45 pmol. The Drug metabolism [4] was 0.005 pmol, the Drug metabolism (Hepatocyte [5]) was 0.023 pmol and the Drug metabolism (Hepatocyte [6]) was “metabolite_detected”. The Drug metabolism (Hepatocyte [7]) was “metabolite_detected”.

`CC(C)O[P@@]1(=O)OC[C@H]2O[C@@H](n3ccc(=O)[nH]c3=O)[C@@]3(CCO3)[C@@H]2O1` showed a half-life at 22.7 µM (CYP3A4) of 2.18 h, a Drug metabolism (Hepatocyte [8]) of 0.538 pmol and a Drug metabolism (Hepatocyte [9]) of 0.519 pmol. It also gave a Drug metabolism (Hepatocyte [10]) of 0.308 pmol, a Drug metabolism [11] of under 2 ng and a Drug metabolism (Hepatocyte [12]) of 0.087 pmol. The Drug metabolism (Hepatocyte [13]) was “metabolite_notdetected”, the Drug metabolism (Hepatocyte [14]) was “metabolite_notdetected” and the Drug uptake (Hepatocyte [15]) was “Active”. For the same compound, the Drug uptake (Hepatocyte [16]) was “Active”, the Drug metabolism (Hepatocyte [17]) was “metabolite_notdetected” and the Drug metabolism (Hepatocyte [18]) was “metabolite_notdetected”. It also gave a Tmax [19] of 0.5 h, a Tlast (Plasma [20]) of 24 h and a Tmax [21] of 1 h. The half-life [22] was 2.1 h, the Cmax (Liver [23]) was 13633 ng/g and the Tlast (Plasma [24]) was 30 h. For the same compound, the half-life [25] was 4.8 h, the Cmax [26] was 944 ng/g and the AUClast (Liver [27]) was 719469 ng·h/g. For the same compound, the Tlast (Liver [28]) was 30 h, the t1/2 (Liver [29]) was 5.8 h and the AUC (Liver [30]) was 758393 ng·h/g. The Cmax [31] was 4650 ng/mL, the AUC(0-t) [32] was 25600 ng·h/mL and the Cmax [33] was 5030 ng/g. It also gave an AUClast (Liver [34]) of 35596 ng·h/g.
